≈ marks a conversion by molar mass, not a printed value.
Tests used:
Cannabinoid receptor 1 [1] = target: T1, Cannabinoid receptor 1 (Homo sapiens, UniProt P21554); test: Agonist activity at human recombinant CB1 receptor expressed in Sf9 cells by GTP-europium binding assay relative to CP-55940
Procedure, shortened: (§1)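 Membranes were from Sf9 insect cells cotransfected with CB1 or CB2 plus Gαi3 (Bmax 1.7 pmol/mL). Compound (0.01 nM–10 µM, 1% DMSO final) was added to buffer with Hepes, BSA, 10 mM MgCl2, 150 mM NaCl, 5 µM GDP, 10 nM GTP-europium, saponin and membranes (CB1 4.5 µg/well, CB2 14 µg/well). Incubation was 45 min at room temperature, then filtration and washing, with fluorescence read at 615 nm. 100% efficacy was set by 3 µM reference agonist.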

Cannabinoid receptor 2 [2] = target: T2, Cannabinoid receptor 2 (Rattus norvegicus, UniProt Q9QZN9); test: Agonist activity at rat recombinant CB2 receptor expressed in CHO-K1 cells assessed as inhibition of forskolin-stimulated intracellular cAMP level; format: functional, cell-based
T2 sequence (Q9QZN9 whole entry): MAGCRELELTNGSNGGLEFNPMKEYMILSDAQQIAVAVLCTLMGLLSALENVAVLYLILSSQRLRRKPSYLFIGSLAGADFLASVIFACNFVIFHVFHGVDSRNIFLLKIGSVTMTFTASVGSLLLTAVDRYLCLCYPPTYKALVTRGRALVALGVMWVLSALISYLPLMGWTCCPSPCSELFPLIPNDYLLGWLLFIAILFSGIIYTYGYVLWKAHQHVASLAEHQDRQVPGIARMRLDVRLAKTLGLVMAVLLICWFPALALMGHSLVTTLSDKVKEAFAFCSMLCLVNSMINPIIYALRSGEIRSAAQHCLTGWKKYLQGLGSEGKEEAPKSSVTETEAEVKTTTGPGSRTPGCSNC
Procedure, shortened: (§2)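 CHO-K1 cells stably expressing human or rat CB1 or CB2 were used. Compounds were diluted from DMSO into HBSS/HEPES/BSA buffer containing 60 µM forskolin, then combined with 5000 cells/well plus Alexa647 anti-cAMP antibody, 1 h at room temperature. A biotinylated-cAMP detection mix was added for another 1 h. Emission at 665 nm gave concentration-response curves and EC50; Emax is expressed as a percentage of the reference agonist maximum.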

[3] = target: Cannabinoid receptor 1 (Rattus norvegicus) (UniProt P20272); test: Agonist activity at rat recombinant CB1 receptor expressed in CHO-K1 cells assessed as inhibition of forskolin-stimulated intracellular cAMP level relative to CP-55940; format: functional, cell-based; procedure, shortened: as §2
Cannabinoid receptor 2 [4] = target: T3, Cannabinoid receptor 2 (Homo sapiens, UniProt P34972); test: Agonist activity at human recombinant CB2 receptor expressed in Sf9 cells by GTP-europium binding assay relative to CP-55940; procedure, shortened: as §1
Cannabinoid receptor 2 [5] = target: T3, Cannabinoid receptor 2; test: Agonist activity at human recombinant CB2 receptor expressed in Sf9 cells by GTP-europium binding assay
Procedure, shortened: as §1, with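 “µg/well).” for “µg/well). Incubation was 45 min at room temperature, then filtration and washing, with fluorescence read at 615 nm.”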

[6] = Half life in rat at 10 mg/kg, po; format: ADME, organism-based; parameters: dose 10 mg/kg, route oral; conditions: in vivo
Cannabinoid receptor 2 [7] = target: T3, Cannabinoid receptor 2; test: Agonist activity at human recombinant CB2 receptor expressed in CHO-K1 cells assessed as inhibition of forskolin-stimulated intracellular cAMP level; format: functional, cell-based
Procedure, shortened: as §2, with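 “h.” for “h. Emission at 665 nm gave concentration-response curves and EC50; Emax is expressed as a percentage of the reference agonist maximum.”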

Cannabinoid receptor 1 [8] = target: T1, Cannabinoid receptor 1; test: Agonist activity at human recombinant CB1 receptor expressed in CHO-K1 cells assessed as inhibition of forskolin-stimulated intracellular cAMP level relative to CP-55940; format: functional, cell-based; procedure, shortened: as §2
[9] = (§3) Oral bioavailability in rat at 10 mg/kg; format: ADME, organism-based; conditions: in vivo
[10] = (§4) AUC in rat at 10 mg/kg, po; format: ADME, organism-based, Plasma; parameters: dose 10 mg/kg, route oral; conditions: plasma
Cannabinoid receptor 1 [11] = target: T1, Cannabinoid receptor 1; test: Agonist activity at human CB1 receptor expressed in Sf9 cells by GTP-europium binding assay
Procedure, shortened: as §1, with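 “µg/well).” for “µg/well). Incubation was 45 min at room temperature, then filtration and washing, with fluorescence read at 615 nm.”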

Cannabinoid receptor 1 [12] = target: T1, Cannabinoid receptor 1; test: Agonist activity at human recombinant CB1 receptor expressed in CHO-K1 cells assessed as inhibition of forskolin-stimulated intracellular cAMP level; format: functional, cell-based
Procedure, shortened: as §2, with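 “h.” for “h. Emission at 665 nm gave concentration-response curves and EC50; Emax is expressed as a percentage of the reference agonist maximum.”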

Cannabinoid receptor 1 [13] = target: Cannabinoid receptor 1 (Rattus norvegicus, UniProt P20272); test: Agonist activity at rat recombinant CB1 receptor expressed in CHO-K1 cells assessed as inhibition of forskolin-stimulated intracellular cAMP level; format: functional, cell-based
Procedure, shortened: as §2, with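 “h.” for “h. Emission at 665 nm gave concentration-response curves and EC50; Emax is expressed as a percentage of the reference agonist maximum.”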

Cannabinoid receptor 2 [14] = target: T3, Cannabinoid receptor 2; test: Agonist activity at human recombinant CB2 receptor expressed in CHO-K1 cells assessed as inhibition of forskolin-stimulated intracellular cAMP level relative to CP-55940; format: functional, cell-based; procedure, shortened: as §2
[15] = Solubility in simulated intestinal fluid; format: physicochemical; conditions: read-out: Stability
[16] = target: T4, Cannabinoid receptor 2 (Rattus norvegicus) (UniProt Q9QZN9); test: Agonist activity at rat recombinant CB2 receptor expressed in CHO-K1 cells assessed as inhibition of forskolin-stimulated intracellular cAMP level relative to CP-55940; format: functional, cell-based; procedure, shortened: as §2
T4 sequence (whole entry): T2 sequence (Q9QZN9 whole entry)

[17] = Cmax in rat at 10 mg/kg, po; format: ADME, organism-based; parameters: dose 10 mg/kg, route oral; conditions: in vivo
[18] = Metabolic stability in human liver microsomes; format: ADME, Microsome; conditions: read-out: Stability
[19] = Metabolic stability in rat liver microsomes; format: ADME, Microsome; conditions: read-out: Stability
Cannabinoid receptor 1 [20] = target: T1, Cannabinoid receptor 1; test: Binding affinity to CB1 receptor
Cannabinoid receptor 2 [21] = target: T3, Cannabinoid receptor 2; test: Binding affinity to CB2 receptor
Rattus norvegicus [22] = test: Oral bioavailability in rat; format: ADME, organism-based; conditions: in vivo
Rattus norvegicus [23] = test: Clearance in rat at 0.5 mg/kg, iv; format: ADME, organism-based; parameters: dose 0.5 mg/kg, route intravenous; conditions: in vivo
Rattus norvegicus [24] = test: as §3; format: ADME, organism-based; conditions: in vivo
Rattus norvegicus [25] = test: as §4; format: ADME, organism-based, Plasma; parameters: dose 10 mg/kg, route oral; conditions: in vivo

T3 sequence (P34972 whole entry): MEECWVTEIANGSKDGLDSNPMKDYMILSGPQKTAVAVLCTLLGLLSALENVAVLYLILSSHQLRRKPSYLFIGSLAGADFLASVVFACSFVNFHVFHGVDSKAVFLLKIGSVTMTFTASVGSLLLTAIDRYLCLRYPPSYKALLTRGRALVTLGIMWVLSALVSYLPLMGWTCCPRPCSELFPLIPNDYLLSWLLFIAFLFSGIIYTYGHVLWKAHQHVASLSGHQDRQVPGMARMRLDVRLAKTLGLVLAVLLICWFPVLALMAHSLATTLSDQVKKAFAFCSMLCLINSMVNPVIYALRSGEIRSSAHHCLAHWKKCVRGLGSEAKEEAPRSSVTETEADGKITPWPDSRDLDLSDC
Cannabinoid receptor 1 (Rattus norvegicus), sequence (P20272 whole entry): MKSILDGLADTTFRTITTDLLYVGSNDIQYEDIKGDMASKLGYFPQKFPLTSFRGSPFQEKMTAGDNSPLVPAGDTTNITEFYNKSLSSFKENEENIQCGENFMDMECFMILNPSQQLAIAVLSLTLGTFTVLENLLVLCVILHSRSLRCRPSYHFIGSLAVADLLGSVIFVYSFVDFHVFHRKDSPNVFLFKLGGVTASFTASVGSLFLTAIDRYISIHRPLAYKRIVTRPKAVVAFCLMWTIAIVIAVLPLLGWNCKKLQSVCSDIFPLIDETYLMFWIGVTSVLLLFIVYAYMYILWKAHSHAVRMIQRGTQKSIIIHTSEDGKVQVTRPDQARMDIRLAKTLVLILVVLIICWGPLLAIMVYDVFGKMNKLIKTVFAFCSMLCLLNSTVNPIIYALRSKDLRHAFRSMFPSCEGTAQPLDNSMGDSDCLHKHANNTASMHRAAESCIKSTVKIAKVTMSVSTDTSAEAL
Cannabinoid receptor 1 (Rattus norvegicus, UniProt P20272), sequence (P20272 whole entry): as above
T1 sequence (P21554 whole entry): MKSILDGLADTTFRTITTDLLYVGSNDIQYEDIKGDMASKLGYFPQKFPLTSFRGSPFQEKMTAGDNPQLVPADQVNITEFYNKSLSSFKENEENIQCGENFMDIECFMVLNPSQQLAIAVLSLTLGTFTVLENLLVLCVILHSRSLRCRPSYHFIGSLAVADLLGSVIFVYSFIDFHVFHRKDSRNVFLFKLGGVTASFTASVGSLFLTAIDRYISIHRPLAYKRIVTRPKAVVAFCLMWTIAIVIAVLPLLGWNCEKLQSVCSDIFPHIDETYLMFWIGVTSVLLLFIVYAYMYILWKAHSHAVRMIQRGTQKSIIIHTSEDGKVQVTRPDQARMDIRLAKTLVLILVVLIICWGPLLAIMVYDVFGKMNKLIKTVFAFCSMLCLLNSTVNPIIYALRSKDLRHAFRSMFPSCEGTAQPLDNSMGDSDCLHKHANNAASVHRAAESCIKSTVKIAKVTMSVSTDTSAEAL

Row | SMILES | Emax (Cannabinoid receptor 1 [1]) [%] | EC50 (Cannabinoid receptor 2 [2]) [nM] | Emax [3] [%] | Emax (Cannabinoid receptor 2 [4]) [%] | EC50 (Cannabinoid receptor 2 [5]) [nM] | half-life [6] [h] | EC50 (Cannabinoid receptor 2 [7]) [nM] | Emax (Cannabinoid receptor 1 [8]) [%] | EC50 (Cannabinoid receptor 1 [11]) [nM] | EC50 (Cannabinoid receptor 1 [12]) [nM] | EC50 (Cannabinoid receptor 1 [13]) [nM] | Emax (Cannabinoid receptor 2 [14]) [%] | solubility [15] [µg/mL] | Emax [16] [%] | Cmax [17] [ng/mL] | microsomal CLint [18] [µL/min/mg] | microsomal CLint [19] [µL/min/mg] | also measured
1 | Fc1ccc(-c2noc(CCCNc3cnc4ccc(Cl)cc4c3)n2)c(Cl)c1 | 51 | 1.3 | 85 | 110 | 1.7 | 5.1 | 2.2 | 88 | 220 | 560 | 77 | 94 | 87 (≈ 208 µM) | 90 | 8400 |  |  | bioavailability [9]: < 100%; AUC [10]: 43000 ng·h/mL
2 | O=C(CCc1nc(-c2ccc(F)cc2Cl)no1)Nc1nc2ccc(OC(F)(F)F)cc2s1 | 36 | 6.9 | 21 | 120 | 3 |  | 6.5 | 36 | 1900 | > 1000 | > 1000 | 99 |  | 98 |  | < 100 | < 100 | 
3 | Fc1ccc(-c2noc(CCCNc3cnc4ccc(OC(F)(F)F)cc4c3)n2)c(Cl)c1 | 81 | 1.3 | 120 | 110 | 0.015 |  | 2.3 | 78 | 1100 | 850 | 130 | 110 | 49 (≈ 105 µM) | 130 |  |  |  | 
4 | N#Cc1cc(NC(=O)CCc2nc(-c3ccc(F)cc3Cl)no2)cnc1OCC(F)(F)F |  | 3.1 |  | 110 | 14 | 3.1 | 31 |  | > 10000 | > 1000 | > 1000 | 97 | 24 (≈ 51.1 µM) | 100 | 3400 |  |  | bioavailability [9]: 36%; AUC [10]: 21000 ng·h/mL
5 | O=C(CCc1nc(-c2ccc(F)cc2Cl)no1)Nc1ccc(C(F)(F)F)cc1Cl |  |  |  | 41 | 370 | 1.6 |  |  | > 10000 |  |  |  |  |  | 100 |  |  | bioavailability [9]: 13%; AUC [10]: 460 ng·h/mL
6 | O=C(CCc1nc(-c2ccc(F)cc2Cl)no1)Nc1cnc2ccc(Cl)cc2c1 | 82 | 11 | 99 | 110 | 1400 |  | 0.5 | 57 | 0.9 | 710 | 130 | 99 |  | 97 |  | < 100 | < 100 | 
7 | O=C(CCc1nc(-c2ccc(F)cc2Cl)no1)Nc1cnc2ncc(Cl)cc2c1 | 43 | 0.4 | 100 | 110 | 3.3 |  | 0.6 | 30 | 2300 | > 1000 | 220 | 97 |  | 100 |  | < 100 | < 100 | 
8 | O=C(CCc1nc(-c2ccc(F)cc2Cl)no1)Nc1nnc(N2CCCCC2)s1 | 47 | 1.1 | 87 | 98 | 1.2 |  | 0.8 | 38 | 211 | > 1000 | 220 | 98 |  | 98 |  | < 100 | < 100 | 
9 | Cc1ccc2c(=O)c(C(=O)NC3CCCCC3)cn(Cc3ccc(F)cc3)c2n1 |  |  |  |  |  |  |  |  |  |  |  |  |  |  |  |  |  | Ki (Cannabinoid receptor 1 [20]): 15 nM; Ki (Cannabinoid receptor 2 [21]): 5.5 nM
10 | CCn1c2ccccc2c2cc(NC(=O)CCc3nc(-c4ccccc4F)no3)ccc21 |  | 33 |  | 100 |  | 1.6 |  |  | > 10000 | > 1000 | > 1000 | 93 | 2 (≈ 4.67 µM) | 91 | 100 | 274 | 198 | F (Rattus norvegicus [22]): 13%; CL (Rattus norvegicus [23]): 20 mL/min/kg; F (Rattus norvegicus [24]): 13%; AUC (Rattus norvegicus [25]): 460 ng·h/mL
11 | Fc1ccc(-c2noc(CCCNc3nc4ccc(Cl)cc4s3)n2)c(Cl)c1 | 16 | 290 | 45 | 100 | 170 |  | 110 | 25 | 3300 | > 1000 | > 1000 | 87 |  | 66 |  |  |  | 
